Assay results taken from ChEMBL document CHEMBL1124990, “Propenyl carboxamide derivatives as antagonists of platelet activating factor” (J Med Chem, 1990).

Columns and labels:
Type in all cases: functional
[1] = system: Cavia porcellus; assay: Dose that caused significant inhibition of the platelet activating factor-induced bronchoconstriction in guinea pig after intravenous administration; conditions: read-out: ID50 (the source's name)
In short: (§1)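 Male Hartley guinea pigs (400–600 g), urethane-anesthetized (2 g/kg ip), jugular cannula; propranolol given 5 min before PAF; succinylcholine (1.2 mg/kg iv) then ventilation at 40 breaths/min, 4.0 cm³ stroke. Drug or vehicle iv 1 min before PAF 1 μg/kg iv. Tracheal pressure change averaged over four control and four treated animals, expressed as % inhibition; screen at 1 mg/kg.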

[2] = system: Cavia porcellus; assay: In vivo inhibition of the platelet activating factor-induced bronchoconstriction after 2 hr at dose 50 mg/kg administered perorally in guinea pig; conditions: route oral
In short: (§2)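 Oral dosing of 50 mg/kg, either 2 h or 6 h before iv PAF challenge (1 μg/kg), in urethane-anesthetized male Hartley guinea pigs (400–600 g). Animals were propranolol-pretreated, paralysed with succinylcholine and ventilated. Tracheal pressure change averaged over four vehicle and four drug-treated animals and reported as % inhibition.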

[3] = system: Cavia porcellus; assay: In vivo inhibition of the platelet activating factor-induced bronchoconstriction at dose 1.0 mg/kg administered intravenous in guinea pig; in short: as §1
[4] = system: Cavia porcellus; assay: Dose that caused significant inhibition of the platelet activating factor-induced bronchoconstriction in guinea pig after peroral administration; conditions: po, read-out: ID50 (the source's name)
In short: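 Male Hartley guinea pigs (400–600 g), urethane-anesthetized (2 g/kg ip), jugular cannula, propranolol pretreatment, succinylcholine paralysis and ventilation. Compound or vehicle given orally 2 h before iv PAF challenge (1 μg/kg). Tracheal pressure rise averaged over four control and four dosed animals, giving % inhibition.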

[5] = system: Cavia porcellus; assay: In vivo inhibition of the platelet activating factor-induced bronchoconstriction after 6 hr at dose 50 mg/kg administered perorally in guinea pig; conditions: route oral; in short: as §2

Row | Compound | ED50 [1] | inhibition in vivo at 50 mg/kg [2] | inhibition in vivo at 1 mg/kg [3] | ED50 [4] | inhibition in vivo at 50 mg/kg [5]
1 | CCCCc1c(/C=C/C(=O)N[C@@H](C)CCCc2cccnc2)ccc2c(OC)cccc12 | 1 mg/kg | 4% | 50% |  | 
2 | CCCCCc1c(/C=C/C(=O)N[C@@H](CC)CCCc2cccnc2)n(C)c2cc(OC)ccc12 | 0.07 mg/kg | 99% | 98% | 3 mg/kg | 96%
3 | COc1ccc(-c2c(/C=C/C(=O)N[C@@H](C)CCCc3cccnc3)ccc3cc(OC)ccc23)cc1 | 0.18 mg/kg | 79% | 92% | 12 mg/kg | 55%
4 | CCCCC1=C(/C=C/C(=O)N[C@@H](C)CCCc2cccnc2)CCc2cc(OC)ccc21 | 0.46 mg/kg | 50% | 94% | 50 mg/kg | 
5 | CCCCC/C(=C\C=C\C(=O)N[C@@H](C)CCCc1cccnc1)c1ccc(OC)cc1 | 0.05 mg/kg | 100% | 99% | 4.1 mg/kg | 71%
6 | CCCCCc1c(/C=C/C(=O)N[C@@H](C)CCCc2cccnc2)oc2cc(OC)ccc12 | 0.06 mg/kg | 0% | 89% |  | 
7 | CCCCCC1=C(/C=C/C(=O)N[C@@H](C)CCCc2cccnc2)Cc2cc(OC)ccc21 | 0.05 mg/kg | 0% | 96% |  | 
8 | CCCCCc1c(/C=C/C(=O)N[C@@H](C)CCCc2cccnc2)sc2cc(OC)ccc12 | 0.11 mg/kg | 97% | 98% | 5.4 mg/kg | 97%
9 | CCCCc1c(/C=C/C(=O)N[C@@H](C)CCCc2cccnc2)ccc2cc(OC)ccc12 | 0.45 mg/kg | 92% | 95% | 4.2 mg/kg | 71%
10 | CCCCc1c(/C=C/C(=O)N[C@@H](C)CCCc2cccnc2)ccc2ccc(OC)cc12 |  |  | 0% |  | 
11 | COc1ccc(C2=C(/C=C/C(=O)N[C@@H](C)CCCc3cccnc3)CCc3cc(OC)ccc32)cc1 | 0.15 mg/kg | 75% | 95% | 17 mg/kg | 1%
12 | CCCCc1c(/C=C/C(=O)N[C@@H](C)CCCc2cccnc2)cc(OC)c2ccccc12 | 0.11 mg/kg | 95% | 90% | 2.8 mg/kg | 52%
13 | CCCCc1c(/C=C/C(=O)N[C@@H](C)CCCc2cccnc2)cc(OC)c2ccc(OC)cc12 | 0.44 mg/kg | 16% | 80% |  | 
